Assay results as given in ChEMBL document CHEMBL1145471, “Small molecule regulators of autophagy identified by an image-based high-throughput screen” (Proc Natl Acad Sci U S A, 2007).

Legend:
Format in all cases: functional
H4 [1] = assay: Decrease in FYVE-RFP+ vesicle intensity per cell in human H4 cells after 2 hrs relative to control; set-up: concentration or dose not given beside the values; scale not given: the % may be the effect or the level left
In short: (§1)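 H4 cells stably expressing FYVE-RFP (H4-FYVE), grown in DMEM with 10% FBS, penicillin/streptomycin and 2 mM L-glutamine at 37°C, 5% CO2, seeded in 96-well plates and exposed to compound. Fixed in 4% paraformaldehyde, nuclei stained with 3 μg/ml DAPI, FYVE-RFP+ vesicles quantified by high-throughput fluorescence microscopy against DMSO control. Triplicate wells, mean ± SD.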

H4 [2] = assay: Decrease in FYVE-RFP+ vesicle intensity per cell in human H4 cells after 8 hrs relative to control; set-up: concentration or dose not given beside the values; scale not given: the % may be the effect or the level left; in short: as §1
H4 [3] = assay: Increase in light chain 3-GFP+ autophagosome vesicle intensity per cell in human H4 cells at 6.2 uM after 24 hrs by high throughput fluorescence microscopy relative to control
In short: (§2)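 H4 cells stably expressing LC3-GFP were grown in DMEM with 10% FBS and 2 mM L-glutamine at 37°C, 5% CO2. They were exposed to each compound for 24 h, with DMSO as negative and rapamycin as positive control. Cells were then fixed in 4% paraformaldehyde and stained with 3 μg/ml DAPI. High-throughput fluorescence imaging scored LC3-GFP spot number, size and intensity, expressed relative to DMSO. Mean ± SD of triplicates; experiments repeated three times.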

H4 [4] = assay: Decrease in FYVE-RFP+ vesicle intensity per cell in human H4 cells after 4 hrs relative to control; set-up: concentration or dose not given beside the values; scale not given: the % may be the effect or the level left; in short: as §1
H4 [5] = assay: Increase in light chain 3-GFP+ autophagosome vesicle number per cell in human H4 cells at 6.2 uM after 24 hrs by high throughput fluorescence microscopy relative to control; in short: as §2
H4 [6] = assay: Increase in long-lived protein degradation in human H4 cells after 4 hrs relative to control; set-up: concentration or dose not given beside the values
H4 [7] = assay: Induction of light chain 3-GFP level in human H4 cells at 6.2 uM after 24 hrs by high throughput fluorescence microscopy relative to control
In short: (§3)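 H4 cells stably expressing LC3-GFP, grown in DMEM with 10% FBS, penicillin/streptomycin and 2 mM L-glutamine at 37°C, 5% CO2. Cells were seeded in 96-well plates and exposed to library compounds at 3–12 μM for 24 h, then fixed in 4% paraformaldehyde and stained with 3 μg/ml DAPI. LC3-GFP spot number, size and intensity were measured by high-throughput fluorescence microscopy and expressed relative to DMSO. Triplicates, mean ± SD.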

H4 [8] = assay: Increase in long-lived protein degradation in human H4 cells after 1 hr relative to control; set-up: concentration or dose not given beside the values
H4 [9] = assay: Increase in light chain 3-GFP+ autophagosome vesicle area per cell in human H4 cells at 6.2 uM after 24 hrs by high throughput fluorescence microscopy relative to control
In short: (§4)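 H4 cells stably expressing LC3-GFP, seeded in 96-well plates and exposed to compound for 24 h; screening concentrations were 3–12 μM, with rapamycin 0.22 μM and bafilomycin A1 0.40 μM. Cells fixed in 4% paraformaldehyde and stained with 3 μg/ml DAPI. Number, size and intensity of LC3-GFP spots measured by high-throughput fluorescence microscopy and expressed as percent of DMSO-treated wells. Rapamycin was the positive control. Triplicate wells, mean ± SD; experiments repeated three times.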

H4 [10] = assay: Increase in long-lived protein degradation in human H4 cells after 2 hrs relative to control; set-up: concentration or dose not given beside the values
H4 [11] = assay: Increase in long-lived protein degradation in human H4 cells after 24 hrs relative to control; set-up: concentration or dose not given beside the values
H4 [12] = assay: Induction of light chain 3-GFP level in human H4 cells at 6.9 uM after 24 hrs by high throughput fluorescence microscopy relative to control; in short: as §3
H4 [13] = assay: Increase in light chain 3-GFP+ autophagosome vesicle number per cell in human H4 cells at 6.9 uM after 24 hrs by high throughput fluorescence microscopy relative to control; in short: as §2
H4 [14] = assay: Increase in light chain 3-GFP+ autophagosome vesicle area per cell in human H4 cells at 6.9 uM after 24 hrs by high throughput fluorescence microscopy relative to control; in short: as §4
H4 [15] = assay: Increase in light chain 3-GFP+ autophagosome vesicle intensity per cell in human H4 cells at 6.9 uM after 24 hrs by high throughput fluorescence microscopy relative to control; in short: as §2
H4 [16] = assay: Increase in light chain 3-GFP+ autophagosome vesicle number per cell in human H4 cells at 5.2 uM after 24 hrs by high throughput fluorescence microscopy relative to control; in short: as §2
H4 [17] = assay: Increase in light chain 3-GFP+ autophagosome vesicle area per cell in human H4 cells at 5.2 uM after 24 hrs by high throughput fluorescence microscopy relative to control; in short: as §4
H4 [18] = assay: Increase in light chain 3-GFP+ autophagosome vesicle intensity per cell in human H4 cells at 5.2 uM after 24 hrs by high throughput fluorescence microscopy relative to control; in short: as §2
H4 [19] = assay: Effect on FYVE-RFP+ vesicle intensity per cell in human H4 cells after 4 hrs relative to control; set-up: concentration or dose not given beside the values; in short: as §1
H4 [20] = assay: Induction of light chain 3-GFP level in human H4 cells at 5.2 uM after 24 hrs by high throughput fluorescence microscopy relative to control; in short: as §3
H4 [21] = assay: Effect on FYVE-RFP+ vesicle intensity per cell in human H4 cells after 8 hrs relative to control; set-up: concentration or dose not given beside the values; in short: as §1
H4 [22] = assay: Effect on FYVE-RFP+ vesicle intensity per cell in human H4 cells after 2 hrs relative to control; set-up: concentration or dose not given beside the values; in short: as §1
H4 [23] = assay: Increase in light chain 3-GFP+ autophagosome vesicle intensity per cell in human H4 cells at 6.0 uM after 24 hrs by high throughput fluorescence microscopy relative to control
In short: (§5)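 H4 cells stably expressing LC3-GFP, seeded in 96-well plates and exposed to compound for 24 h; fixed in 4% paraformaldehyde, nuclei stained with 3 μg/ml DAPI. Automated fluorescence microscopy scored number, size and intensity of LC3-GFP spots; values expressed relative to DMSO-treated wells, rapamycin positive control. Triplicate wells, mean ± SD; experiments repeated three times.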

H4 [24] = assay: Increase in light chain 3-GFP+ autophagosome vesicle number per cell in human H4 cells at 6.0 uM after 24 hrs by high throughput fluorescence microscopy relative to control
In short: (§6)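 H4 cells stably expressing LC3-GFP, kept in DMEM/10% FBS at 37°C, 5% CO2, were seeded in 96-well plates and exposed to compound for 24 h. Cells were then fixed in 4% paraformaldehyde and stained with 3 μg/ml DAPI. Automated fluorescence microscopy scored the number, size and intensity of LC3-GFP spots. Values are percent of DMSO wells, in triplicate, mean ± SD. Rapamycin served as positive control.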

H4 [25] = assay: Induction of light chain 3-GFP level in human H4 cells at 6.0 uM after 24 hrs by high throughput fluorescence microscopy relative to control; in short: as §6
H4 [26] = assay: Increase in light chain 3-GFP+ autophagosome vesicle area per cell in human H4 cells at 6.0 uM after 24 hrs by high throughput fluorescence microscopy relative to control; in short: as §5

SMILES | Activity (H4 [1]) | Activity (H4 [2]) | Activity (H4 [4]) | Activity (H4 [6]) | Activity (H4 [8]) | Activity (H4 [10]) | Activity (H4 [11]) | Activity (H4 [16]) | Activity (H4 [17]) | Activity (H4 [18]) | Activity (H4 [20]) | other results
CC(C)[C@@H](O)CC[C@@H](C)[C@H]1CC[C@H]2[C@@H]3CC=C4C[C@@H](O)CC[C@]4(C)[C@H]3CC[C@]12C | 38.02% | 38.51% | 38.32% | 89.7% | 125.06% | 105.76% | 106.22% |  |  |  |  | Activity (H4 [3]): 648.9%; Activity (H4 [5]): 220.93%; Activity (H4 [7]): 108.2%; Activity (H4 [9]): 299.59%
COc1ccc(CCCOC(Cn2ccnc2)c2ccc(OC)cc2)cc1 (stereo unspecified) |  |  |  |  |  |  |  |  |  |  |  | Activity (H4 [3]): 285.59%; Activity (H4 [5]): 179.88%; Activity (H4 [7]): 42.96%; Activity (H4 [9]): 209.11%
O=S(=O)(c1cccc2c(Cl)cccc12)N1CCCNCC1 |  |  |  |  |  |  |  |  |  |  |  | Activity (H4 [12]): 82.33%; Activity (H4 [13]): 210.65%; Activity (H4 [14]): 272.31%; Activity (H4 [15]): 447.81%
CN(CCc1ccc(Cl)c(Cl)c1)CC(O)COc1ccc(NS(C)(=O)=O)cc1 (stereo unspecified) |  |  |  | 91.75% | 95.15% | 86.27% | 96.25% | 166.24% | 192.05% | 222.83% | 135.28% | Activity (H4 [19]): 71.97%; Activity (H4 [21]): 66.35%; Activity (H4 [22]): 68.06%
CC1(C)C(C=C(Cl)Cl)C1C(=O)OC(C#N)c1cccc(Oc2ccccc2)c1 (stereo not drawn) [ALPHA-CYPERMETHRIN] | 33.75% | 58.22% | 29.13% | 98.36% | 94.75% | 95.28% | 103.75% |  |  |  |  | Activity (H4 [23]): 208.14%; Activity (H4 [24]): 174.74%; Activity (H4 [25]): 97.45%; Activity (H4 [26]): 200.12%
CC(C)COCC(CN(Cc1ccccc1)c1ccccc1)N1CCCC1 (stereo unspecified) [BEPRIDIL] | 65.27% | 35.94% | 45.17% | 98.78% | 101.9% | 112.64% | 117.59% |  |  |  |  | Activity (H4 [3]): 168.39%; Activity (H4 [5]): 144.05%; Activity (H4 [7]): 111.92%; Activity (H4 [9]): 160.34%
CCCC[C@@H](C=O)NC(=O)[C@H](CC(C)C)NC(=O)OCc1ccccc1 [CALPEPTIN] | 58.44% | 61.02% | 63.28% | 78.67% | 73.3% | 68.3% | 81.62% |  |  |  |  | Activity (H4 [12]): 128.87%; Activity (H4 [13]): 177.07%; Activity (H4 [14]): 207.34%; Activity (H4 [15]): 232.89%
C=C1[C@@H](C)[C@H]2[C@H](Cc3ccccc3)NC(=O)[C@]23OC(=O)/C=C/[C@H](O)CCC[C@@H](C)C/C=C/[C@H]3[C@@H]1O [CYTOCHALASIN B] |  |  |  |  |  |  |  | 208.73% | 247.77% | 286.43% | 30.58% | 
Fc1ccc(C(c2ccc(F)cc2)N2CCN(C/C=C/c3ccccc3)CC2)cc1 [FLUNARIZINE] | 53.92% | 48.6% | 44.48% | 93.65% | 97.33% | 107.1% | 113.6% | 155.03% | 179.26% | 203.66% | 104.67% | 
CC1(C)[C@@H](O)C[C@H]2[C@](C)(O)[C@@H]3CC[C@@H]4[C@@H](O)[C@@]3(C[C@@H](O)[C@@]21O)C[C@@]4(C)O [GRAYANOTOXIN III] | 45.44% | 39.83% | 39.37% | 90.49% | 95.81% | 96.23% | 91.03% |  |  |  |  | Activity (H4 [23]): 210.65%; Activity (H4 [24]): 130.17%; Activity (H4 [25]): 129.36%; Activity (H4 [26]): 154.31%
CC[C@H]1[C@@H]2C=C[C@H]3[C@@H](C[C@H]4/C=C/C(=O)C5=C[C@H](CCCNC(=O)/C=C\C[C@H]34)NC5=O)[C@H]2C[C@H]1C [IKARUGAMYCIN] |  |  |  |  |  |  |  | 75.79% | 107.27% | 172.85% | 50.16% | 
O=C1Nc2ccccc2/C1=C1/Nc2ccccc2C1=O [INDIRUBIN] | 73.16% | 59.18% | 35.1% | 95.3% | 105.91% | 94.5% | 100.5% |  |  |  |  | 
O=c1cc(N2CCOCC2)oc2c(-c3ccccc3)cccc12 [LY-294002] | 24.99% | 11.09% | 14.79% |  |  |  |  |  |  |  |  | 
C=C[C@H]1CN2CC[C@H]1C[C@H]2[C@H](O)c1ccnc2ccc(OC)cc12 [QUININE] |  |  |  | 99.32% | 94.35% | 110.94% | 103.56% |  |  |  |  | Activity (H4 [12]): 115.16%; Activity (H4 [13]): 146.94%; Activity (H4 [19]): 78.03%; Activity (H4 [14]): 160.38%; Activity (H4 [15]): 165.01%; Activity (H4 [21]): 60.7%; Activity (H4 [22]): 70.35%
CC(/C=C/C(=O)NO)=C\[C@@H](C)C(=O)c1ccc(N(C)C)cc1 [TRICHOSTATIN] |  |  |  |  |  |  |  | 636.52% | 864.85% | 1649.69% | 40.15% | 
COc1ccc(CCN(C)CCC[C@](C#N)(c2ccc(OC)c(OC)c2)C(C)C)cc1OC [VERAPAMIL] |  |  |  | 97.84% | 103.33% | 114.92% | 94.39% | 168.55% | 200.63% | 238.6% | 132.44% | 
